For one data set, the system named is normal cells. In words: Effect of lysosomal pH-raising agents on nuclear fluorescence of BMVC. The data set is classed as cell-based. Particulars: agents raise internal pH of lysosomes.
The test system of data set [1] is CL1-0 cells. As to the kind of experiment: Flow cytometry of fluorescence intensity. The data set is classed as cell-based, human. The essentials:
(§1)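 CL1-0 and MRC-5 cells were loaded with 1 µM carbazole dication for 5 h and exposed to 0, 0.5 or 1 mM lysosomotropic agent. Mean fluorescence was taken at 564–606 nm with 488 nm excitation and expressed as a ratio across treatments; three independent experiments.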

Data set [2] has as its system MCF-7/ADR cells. In words: Subcellular localization by fluorescence microscopy. It counts as cell-based, human.
Data set [3] deals with CL1-0 cells. In words: Subcellular localization by epi-fluorescence/confocal microscopy. It counts as cell-based, human. Particulars: for subcellular localization (nucleus versus mitochondria): CL1-0 human lung cancer cells, fluorescence microscopy.
The test system of another data set is MCF-7 cells. In words: Subcellular localization by fluorescence microscopy. It counts as cell-based, human. The settings on record: drug-sensitive MCF-7, 5 µM BMVC.
The subject of the next data set is normal and cancer cells. As to the kind of experiment: Low temperature. It counts as cell-based. The settings on record: incubation at 4°C, energy-dependent mechanisms inhibited. In a few lines:
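Cells were precooled at 4°C for 1 h to block energy-dependent uptake, then incubated with 1 µM test compound for 1 h. Cells were co-stained for 10 min with 1 ng ml−1 Hoechst 33342 (membrane-permeant) or Hoechst 33258 (impermeant) as controls. Imaging was by epi-fluorescence microscopy.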

Data set [4] concerns MRC-5 cells. In words: Subcellular localization by epi-fluorescence/confocal microscopy. It counts as cell-based, human.
Data set [5] deals with primary human normal foreskin fibroblast cell line (BJ). In words: Cytoplasmic microinjection. It counts as cell-based. Particulars: BJ cells, 5 min after injection. The essentials:
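BJ primary foreskin fibroblasts were grown on glass coverslips in EMEM with 10% FBS. At 37°C, the cytoplasm was co-microinjected with 170 µM test compound and 2.5 mg ml−1 Texas Red 70-kDa dextran, which cannot cross nuclear pores. After 5 min incubation, cells were moved to fresh CO2-independent medium and imaged live.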

For data set [6], the system named is MRC-5 cells. As to the kind of experiment: Flow cytometry of fluorescence intensity. The data set is classed as cell-based, human. Particulars: MRC-5, LeuLeuOMe treatment. The essentials:
as §1
On the technique in general: A flow cytometer gives signals particle by particle.

The subject of data set [7] is MCF-7/ADR cells. As to the kind of experiment: Flow cytometry of relative fluorescence changes. The data set is classed as cell-based, human. Particulars: for relative fluorescence change upon verapamil: 50 µM verapamil (P-glycoprotein inhibition); for relative fluorescence change upon LeuLeuOMe: 0.5 mM LeuLeuOMe.
Data set [8] has as its system MRC-5 cells. In words: Lysosomal membrane permeabilization. It counts as cell-based, human.
Data set [9] has as its system CL1-0 cells. As to the kind of experiment: Lysosomal membrane permeabilization. The data set is classed as cell-based, human.
Data set [10] in a line: Lipophilicity, n-octanol/water partition. The data set is classed as physicochemical. In a few lines:
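Shake-flask method: n-octanol and water were premixed and left overnight. Test compound was added to the aqueous phase at 500 µM and mixed with an equal volume of n-octanol. Absorbance was measured in each phase, and log P was calculated as log[Ao/Aw].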

In data set [11] the test system is MCF-7/ADR cells. As to the kind of experiment: Cytotoxicity of doxorubicin. It counts as cell-based. The settings on record: Homo sapiens, NCI/ADR-RES, read-out: cytotoxicity IC50.

SMILES strings stand for the structures. “Also recorded” adds a separate entry of the source. Bounds are passed on as bounds.

Turning to `Cl.N` [NH4Cl, ammonium chloride], in the data set with normal cells, the “effect on nuclear fluorescence of BMVC” value was “increased nuclear fluorescence of BMVC”.

With `C[n+]1ccc(C=Cc2ccc3[nH]c4ccc(C=Cc5cc[n+](C)cc5)cc4c3c2)cc1.[I-].[I-]` [BMVC, 3,6-bis(1-methyl-4-vinylpyridinium) carbazole diiodide], the time-dependent fluorescent intensity entry in the data set on CL1-0 cells [1] (1 µM BMVC, flow cytometry, CL1-0 compared with MRC-5) is on record as “significantly higher in CL1-0 than in MRC-5 cells”. Moreover, in the data set on CL1-0 cells [1] (CL1-0, LeuLeuOMe treatment), the “BMVC fluorescence change after LeuLeuOMe” value is “small increase in BMVC fluorescence”. The “nuclear fluorescence upon LeuLeuOMe treatment” value with MCF-7/ADR cells [2] (MCF-7/ADR, LeuLeuOMe, confocal microscopy) is recorded as “increased nuclear BMVC fluorescence”. Also, in the data set with MCF-7/ADR cells [2] (drug-resistant MCF-7/ADR), the “subcellular localization / lysosomal retention” value was “localized to the lysosomes; also recorded: retained in the lysosomes”. In addition, the “lysosomal retention / co-localization with LysoTracker” value with CL1-0 cells [3] (CL1-0 cancer cells, confocal microscopy) is listed as “partially colocalized with MitoTracker red, but not LysoTracker red”. Moreover, in the data set on CL1-0 cells [3], the “subcellular localization (nucleus versus mitochondria)” value is on record as “strong fluorescent signal was observed in the nuclei; also recorded: localize to the nuclei to a greater extent than the mitochondria”. The “fluorescent signal in cancer cell nuclei upon DNase treatment” value in the data set with CL1-0 cells [3] (fixed CL1-0 cells, DNase) is reported as “dramatically reduced”. Moreover, the “fluorescent signal in cancer cell nuclei upon RNase treatment” value with CL1-0 cells [3] (fixed CL1-0 cells, RNase) is reported as “moderately reduced”. Moreover, the subcellular localization result in the data set with MCF-7 cells is “released from the lysosomes and entered the nucleus”. Also, the “fluorescence detected in cells at 4°C (uptake)” value (from here on “fluorescence detected in cells”) in the data set with normal and cancer cells is reported as “not detected”. Further, the “BMVC fluorescence localization after LeuLeuOMe” value in the data set with MRC-5 cells [4] (MRC-5, 5 µM BMVC 24 h then LeuLeuOMe 0.5 mM 1 h) is “can be detected in the nucleus”. Moreover, the “nuclear fluorescence in fixed and permeabilized cells” value in the data set on MRC-5 cells [4] (MRC-5 fixed and permeabilized (4% formaldehyde, 0.1% Triton X-100)) is given as “strong BMVC fluorescence similar to that in CL1-0 cells”. Further, the “lysosomal retention / co-localization with LysoTracker” value in the data set with MRC-5 cells [4] (MRC-5 normal lung cells, confocal microscopy) is on record as “colocalized with LysoTracker red but not MitoTracker red”. The nuclear fluorescence entry in the data set with MRC-5 cells [4] (MRC-5 normal lung cells, fluorescence microscopy) is recorded as “no fluorescence was observed in the nuclei”. Further, the “localization after microinjection into the cytoplasm” value in data set [5] is on record as “rapidly accumulated in the nuclei”. The “BMVC fluorescence intensity change after LeuLeuOMe” value in the data set on MRC-5 cells [6] is listed as “increase in the fluorescence intensity”. In addition, in the data set with MCF-7/ADR cells [7], the “relative fluorescence change upon verapamil” value is “without affecting BMVC fluorescence” and the “relative fluorescence change upon LeuLeuOMe” value is “more than tenfold”.

As to `CCN(CC)CCCC(C)Nc1ccnc2cc(Cl)ccc12` (centres unmarked) [chloroquine], the “effect on nuclear fluorescence of BMVC” value in the data set on normal cells is “increased nuclear fluorescence of BMVC”.

Regarding `CCOc1ccc(-c2nc3ccc(-c4nc5ccc(N6CCN(C)CC6)cc5[nH]4)cc3[nH]2)cc1` [Hoechst 33342], the “fluorescence detected in cells” value in the data set on normal and cancer cells is on record as “readily detected in the cells”.

Regarding `COC(=O)[C@H](CC(C)C)NC(=O)[C@@H](N)CC(C)C` [LeuLeuOMe, L-leucyl-L-leucine methyl ester], the lysosomal membrane permeabilization result in the data set with MRC-5 cells [8] and in the data set on CL1-0 cells [9] was “increases lysosomal membrane permeabilization” throughout.

Regarding `CN1CCN(c2ccc3[nH]c(-c4ccc5[nH]c(-c6ccc(O)cc6)nc5c4)nc3c2)CC1` [Hoechst 33258], the “fluorescence detected in cells” value in the data set on normal and cancer cells was “not detected”.

For the molecule `C[n+]1ccc(/C=C/c2ccc3c(c2)c2cc(/C=C/c4cc[n+](C)cc4)ccc2n3CCOCCOCCOCC[N+]2(C)CCCCC2)cc1.[I-].[I-].[I-]` [BMVC-8C3O], in the data set with CL1-0 cells [3], the “subcellular localization (nucleus versus mitochondria)” value was “localized to both the nucleus and the mitochondria”. Besides, the “lipophilicity (log P), in words” value in data set [10] is given as “lower lipophilicity”.

For orientation: IC50 means the concentration needed to halve the response being measured. On to `COc1cccc2c1C(=O)c1c(O)c3c(c(O)c1C2=O)C[C@@](O)(C(=O)CO)C[C@@H]3O[C@H]1C[C@H](N)[C@H](O)[C@H](C)O1` [doxorubicin, reference compound], for which the IC50 in the data set on MCF-7/ADR cells [11] was no less than 20 µM. Moreover, in the data set with MCF-7/ADR cells [7], the “relative fluorescence change upon verapamil” value is reported as “increased twofold” and the “relative fluorescence change upon LeuLeuOMe” value is reported as “no difference in doxorubicin fluorescence”.

The record behind these values is publication PMC3915044 (Integrative biology : quantitative biosciences from nano to …, 2013).
